CHRM1 antagonist: blocks human M1 muscarinic receptor. inhibition, % at 3 µM. 360,000 tested, 1.3% active. P11229. CHO-K1 hM1, Fluo-8 calcium fluorescence, ACh EC80 antagonist. AID 588852;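 active means percent inhibition above its own plate's cutoff, namely the mean of that plate's compound wells plus 3 SD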;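 further: peak over basal fluorescence ratio during 140 s after agonist addition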
Target sequence (P11229 whole entry, looked up): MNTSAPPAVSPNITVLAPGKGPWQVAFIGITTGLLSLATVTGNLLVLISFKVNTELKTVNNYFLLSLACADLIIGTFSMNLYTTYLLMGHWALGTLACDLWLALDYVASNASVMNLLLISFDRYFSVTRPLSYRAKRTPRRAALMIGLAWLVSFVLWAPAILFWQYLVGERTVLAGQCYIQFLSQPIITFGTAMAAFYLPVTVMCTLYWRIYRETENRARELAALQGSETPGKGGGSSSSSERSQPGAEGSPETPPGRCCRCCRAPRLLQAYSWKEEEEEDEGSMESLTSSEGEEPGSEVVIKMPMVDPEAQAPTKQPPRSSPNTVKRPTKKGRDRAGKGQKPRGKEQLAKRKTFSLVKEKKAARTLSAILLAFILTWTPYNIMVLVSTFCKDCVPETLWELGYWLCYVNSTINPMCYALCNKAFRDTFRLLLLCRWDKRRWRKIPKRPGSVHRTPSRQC
M1 ag: human M1 muscarinic receptor agonism | P11229 | CHO-K1 hM1, Fluo-8 calcium fluorescence, agonist mode; 0% DMSO, 100% acetylcholine EC100 | activation, % at 3 µM | 360,000 tested, 0.33% active;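 active means activation above the run's mean compound activation plus 3 SD, cut at about 16% in these data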;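 further: peak over basal fluorescence ratio within a 140 s kinetic read after compound addition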
M5 PAM: CHRM5 positive allosteric modulation; P08912; CHO-K1 hM5, Fluo-8 calcium, ACh EC20 PAM; 0% = ACh EC20, 100% = ACh EC100; activation, % at 3 µM; 360,000 tested, 0.3% active; AID 624038;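 active means activation above the run cutoff, the mean activation of all test compounds plus 3 SD, cut at about 18% in these data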
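Probe or stimulus: acetylcholine, EC20 level; Assay system: human M5 receptor in CHO-K1 cells; Schedule: compound preincubation 140 s before EC20 acetylcholine addition; Technique: intracellular calcium via Fluo-8 fluorescence; Dosing: single-point, 3 µM nominal; Read-out basis: percent activation from peak-over-basal fluorescence ratio, scaled EC20-to-EC100 acetylcholine; Repeats: one well per compound, no replicates.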
M1 PAM: positive allosteric modulators of human M1 muscarinic receptor. P11229. CHO-K1 hM1, Fluo-8 calcium fluorescence, ACh EC20; 0% = ACh EC20, 100% = maximal ACh. activation, % at 3 µM. 360,000 tested, 0.088% active. AID 588819; in the data active means activation above about 19%, passing the limit was not always enough
M5 ag: agonists of human muscarinic M5 receptor (CHRM5); CHO-K1 hM5 cells, Fluo-8 calcium fluorescence; 0% DMSO wells, 100% maximal acetylcholine response; activation, % at 3 µM; 360,000 tested, 0.19% active;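 active means activation above the run's mean over test compounds plus 3 SD, cut at about 23% in these data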;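 further: signal is peak over basal fluorescence ratio across the kinetic read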
M5 antag: blocks acetylcholine activation of human M5 receptor | P08912 | CHO-hM5 cells, Fluo-8 calcium fluorescence, ACh EC80 | inhibition, % at 3 µM | 360,000 tested, 0.59% active;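 active means inhibition above a per-plate cutoff, the mean of that plate's test compounds plus 3 SD, cut at about 27% in these data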
Of the large screens only hits and unclear results are named; the others gave an inactive call. Compounds with a hit are over-represented: about 2.2% of the library has one in this group of screens.

COc1ccc(N2CCN(S(=O)(=O)c3ccc4c(c3)CC(C)N4C(=O)C3CC3)CC2)cc1 (stereo unspecified)	M5 antag 27.0
C=CCn1c(C)c(C(C)=O)c(N2CCN(c3ccccc3)CC2)nc1=S	CHRM1 antagonist 88.8
COCC(=O)N1CCC(Oc2ccc(C(=O)N[C@H](C(=O)OC)C(C)C)cc2)CC1	none
CCCN1CCN(S(=O)(=O)c2ccc3c(c2)OCCO3)CC1	none
O=C(CCn1c(=O)c2ccccc2n(Cc2cc(=O)n3ccccc3n2)c1=O)NCc1ccco1	none
Cc1nc(NC(=O)C(C)(C)C)sc1-c1csc(N)n1	none
COc1ccc(-c2cc(-c3ccc(OC)c(OC)c3)n[nH]2)c(O)c1	none
CCN(CC)CCOC(=O)C(c1ccccc1)C1CCCCC1 (stereo unspecified)	CHRM1 antagonist 99.1, M5 antag 99.0
CC(NC(=O)/C=C/c1ccccc1)c1ccccc1 (stereo unspecified)	M5 ag 31
CC(C)(C)n1cnc2cc(NCc3ccc(Br)cc3)ccc21	M5 antag 27
CCN(CC)c1ccc(/C=N/Nc2nn[nH]n2)cc1	M5 PAM 19.5
Cc1cc(C)n2nc(SCC(=O)N3CCC(C)CC3)nc2n1	none
CN(C)C(=O)c1ccc(Nc2nc(-c3cccs3)nc3ccccc23)cc1	CHRM1 antagonist 26
O=[N+]([O-])c1ccc(N2CCN(C(=S)Nc3ccc(F)cc3F)CC2)cc1	M5 antag 34
CCOc1ccc(NC(=O)Nc2ccc3nsnc3c2)cc1	M5 antag 32.6
CC(=O)[C@@]1(O)CC[C@H]2[C@@H]3CCC4=CC(=O)CC[C@]4(C)[C@H]3[C@@H](O)C[C@@]21C	none
CCOC(=O)C1=CCC2C(=O)N(C)C(=O)C12 (stereo unspecified)	none
Cc1cc(C)c(S(=O)(=O)c2cccc(Br)c2C)c(=O)[nH]1	none
O=C(NC1CCCCC1)c1cc2ccccc2cc1O	M1 PAM 23.6
CC(=O)c1cccc(CN2CCCC(C(=O)c3ccc4c(c3)OCO4)C2)c1 (stereo unspecified)	CHRM1 antagonist 72
O=C(Nc1ccc2cn[nH]c2c1)c1ccc(Cl)c(S(=O)(=O)N2CCOCC2)c1	none
CCN(CC)C(=O)C1c2ccccc2Oc2ccccc21	M1 ag 18, M5 ag 53
CCCN(CC#CC(O)(c1ccccc1)c1cccnc1)CCC (stereo unspecified)	none
Cc1nc2ccccc2c(=O)n1/N=C/c1ccc(F)cc1	none
COC(=O)c1[nH]c2ccc(Br)cc2c1NC(=O)CN1CCN(C2CCCCC2)CC1	none
COc1cccc(C(=O)C2CCCN(CC3=Cc4cc(OC)ccc4OC3)C2)c1 (stereo unspecified)	CHRM1 antagonist 42
O=C(COC(=O)c1ccc(F)c(S(=O)(=O)N2CCOCC2)c1)NCCc1ccccc1	M1 PAM 27.2
CCOC(=O)C1CCCN(C(=O)c2ccc(CS(=O)(=O)c3ccc(C)cc3)o2)C1 (stereo unspecified)	M1 ag 56
Nc1ccn(CC(=O)NCc2ccc3[nH]ccc3c2)c(=O)n1	none
C=C(CN(C)C)C(=O)c1cc(C)ccc1C	none
Cc1cc(OCc2cc(C(=O)N3CCC(Oc4cccnc4)CC3)no2)cc(C)c1Cl	CHRM1 antagonist 31
O=C(COC(=O)c1ccco1)Nc1ccc2c(c1)OCO2	none
CN(N)c1nc(C(F)(F)F)nc2ccccc12	none
COc1ccc(-c2nc(CS(=O)(=O)CC(=O)NCc3ccc4c(c3)OCO4)c(C)o2)cc1	M5 PAM 26.1
COc1cccc(NC(=O)Nc2ccc(C(C)(C)C)cc2)c1	CHRM1 antagonist 26, M5 antag 35
CC(=O)c1cccc(NC(=O)C(C)OC(=O)c2cccc(S(=O)(=O)N3CCN(C)CC3)c2)c1 (stereo unspecified)	CHRM1 antagonist 70.8, M1 ag 67.6, M5 ag 44.5
CC(C)c1ccc(CNc2ccc3c(c2)ncn3C)cc1	CHRM1 antagonist 34
Cc1cc(C)nc(NS(=O)(=O)c2ccc(NC(=O)CCCN3C(=O)c4ccccc4C3=O)cc2)n1	none
COc1cc(/C=C(\C#N)c2ccccn2)ccc1OCc1ccc(Cl)cc1	none
N#CC1C(=N)Cc2ccccc2-c2ccccc21 (stereo unspecified)	none
Cc1ccc(S(=O)(=O)N2CCOCC2)cc1C(=O)OCC(=O)Nc1ccc2[nH]c(=O)[nH]c2c1	none
O=C(N/N=C/c1cn(-c2cccs2)nc1-c1ccccc1)c1ccccc1O	M5 antag 28
CCOc1ccc(CNc2nc3ccccc3n2C)cc1	M5 PAM 21
CCCN(CCC)C(=O)c1ccc2c(c1)N(CC)C(=O)c1ccccc1S2(=O)=O	CHRM1 antagonist 42
Fc1ccc(CSc2ccc(-c3ccco3)nn2)cc1	none
CCCn1ncc(CN2CCC(CO)(Cc3ccc(OC)cc3)CC2)c1C	CHRM1 antagonist 42
CC(OC(=O)c1cccc(S(=O)(=O)N2CCN(C)CC2)c1)C(=O)Nc1ccc(C(N)=O)cc1 (stereo unspecified)	none
NC(=O)c1nsc(C(=O)N(Cc2cccnc2)C(C(=O)NCc2ccc(F)cc2)c2ccc(F)cc2)c1N (stereo unspecified)	none
O=C1CSC(=S)N1c1ccc(F)c(Cl)c1	M5 antag 33
CCN(C(=O)CSc1nnc(-c2ccco2)n1Cc1ccccc1)C1CCS(=O)(=O)C1 (stereo unspecified)	M1 PAM 27
Nc1ncnc2c1ncn2[C@@H]1O[C@H](COP(=O)(O)OP(=O)(O)OP(=O)(O)O)[C@@H](O)[C@H]1O	M1 ag 53, M5 ag 46
O=C(O)c1ccc(N/N=C/c2cccc(C(F)(F)F)c2)cc1	M5 antag 29
CCc1ccc(-n2cc(-c3ccc(F)cc3)[n+]3c2SCCC3)cc1	CHRM1 antagonist 52
CC(=O)c1ccc(Nc2nc(-c3ccccc3)nc3ccccc23)cc1	none
CC(=NNc1nc2ccccc2o1)c1cc2ccccc2cn1	M5 antag 28
O=C(Nc1ccccc1)OCc1cncs1	M5 PAM 18
COc1cccc(-c2nc(CS(=O)(=O)CC(=O)NCCCN3CC(C)CC(C)C3)c(C)o2)c1 (stereo unspecified)	CHRM1 antagonist 41.0
Cc1ccc(Cl)cc1N1CCN(c2cccc[n+]2C)CC1	CHRM1 antagonist 47.9
Cc1cccc2sc(N(CCCN(C)C)C(=O)c3cc4ccccc4oc3=O)nc12	none
O=C(Oc1ccccc1C(=O)Nc1ccccc1)c1ccc(Br)c([N+](=O)[O-])c1	none
